This is a sample that favours compounds with a hit; in the whole collection about 1.9% have one here.
Runt-CBFb FRET = inhibitors of human RUNX1 Runt domain binding to CBFb | Q01196+Q13951 | Cerulean-Runt/Venus-CBFb FRET ratio 530/480, 1 h | inhibition, % at 20 µM | 220,000 compounds, 0.46% hits | AID 1496;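 active means inhibition over about 50% at 20 µM in the single-dose screen, limit read from the data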
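Schedule: protein complex preformed 1 h, compound exposure 1 h, room temperature, dark; test system: Cerulean-labeled Runt domain protein; amount: 100 nM per protein; buffer or medium: Tris 50 mM pH 7.5, KCl, K2SO4, 0.01% BSA; read-out: loss of energy transfer signal; detection: FRET fluorescence; controls: 5 µM unlabeled CBFb as full-inhibition high control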
CaV13 FRET inh = Disruptors of the CACNA1D IQ motif to Ca2+-dependent inactivation inhibitor domain association, primary screening, Förster resonance energy transfer in intact living …; HEK cells, CFP/YFP FRET ICDI-IQ, plate reader, 10 min; percent FRET-ratio fall versus neutral wells; inhibition, % at 12.3 µM; 340,000 compounds, 0.098% hits; AID 743397;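 active means mean replicate inhibition of at least 30% and at least 1% of replicates passing that level; inconclusive means only one of the two criteria is met; inactive means neither criterion is met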
Runt-SMMHC FRET = blocks binding of human RUNX1 Runt domain to CBFb-SMMHC; Q01196+Q13951; Cerulean-Runt/Venus-CBFb-SMMHC FRET ratio 530/480, 1 h; inhibition, % at 20 µM; 220,000 compounds, 0.74% hits; AID 1434;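 active means mean inhibition across duplicate retests at 20 µM reaching about 50%, limit read from the data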;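 further: inhibitors lower the FRET ratio by blocking Runt binding to CBFb-SMMHC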
LANA-H2A inh = blocks KSHV LANA binding to histone H2A/H2B. Q9QR71. cell-free LANA-H2A/H2B peptide, fluorescence polarization. inhibition, % (test concentration not listed). 320,000 compounds, 0.6% hits; in the data active means inhibition mostly above about 10%, no sharp cut-off; inactive means mostly below about 6.7%
HDAC3 inh = blocks human histone deacetylase 3; O15379; recombinant HDAC3, fluorogenic peptide/trypsin coupled, fluorescence; inhibition, % at 8.3 µM; 320,000 compounds, 0.15% hits; in the data active means inhibition above about 26%, passing the limit was not always enough; inconclusive means no clear call, values can overlap the other calls
RanGTP-Imp inh = disruptors of Ran-importin-beta complex formation – biochemical, FRET, CFP-Ran, YFP-importin-beta, homogeneous, primary screen | cell-free CFP-Ran/YFP-importin-beta FRET ratio | inhibition, % (test concentration not listed) | 300,000 compounds, 1.1% hits;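 active means more than half of the replicate wells show a fall in the fluorescence ratio signal beyond about 16%, limit read from the data, passing the limit was not always enough; inconclusive means exactly half of the replicate wells pass the set limit; inactive means fewer than half of replicates pass the limit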
RUNX1 CBFb TR = inhibitors of human RUNX1 Runt domain binding to CBFb. shares compounds with Runt-CBFb FRET. TR-FRET RUNX1 Runt domain-CBFb binding. inhibition, % at 20 µM. 480 compounds, 20% hits. AID 1502; in the data active means inhibition above about 40%
A number is an active result; . = inactive; ? = inconclusive; / = no result given; + = active, no number.

SMILES	Runt-CBFb FRET	CaV13 FRET inh	Runt-SMMHC FRET	LANA-H2A inh	HDAC3 inh	RanGTP-Imp inh	RUNX1 CBFb TR
COCCOC(=O)c1c(N)n(CCCN2CCOCC2)c2nc3ccccc3nc12	51	.	97	.	.	.	.
Cn1c(NNC(=O)c2cccc3ccccc23)cc(=O)n(C)c1=O	.	.	93	.	.	24	/
COc1ccc(-c2noc(CCC(=O)N3CCC(C)CC3)n2)cc1	85.1	.	.	.	.	.	.
CCOC(=O)N1CCN(c2ccccc2OC)CC1	.	.	.	.	.	.	/
O=C(C=Cc1ccc2c(c1)OCO2)c1ccccc1	/	.	/	/	/	/	/
O=C(NCC(c1ccco1)N1CCCCC1)c1cccc(NS(=O)(=O)c2ccc(Br)cc2)c1 (stereo not given)	/	.	/	.	.	.	/
CC1(C)CC(=O)C2=C(C1)N(CCN1CCOCC1)C1=C(C(=O)CC(C)(C)C1)C2c1ccc(Cl)c([N+](=O)[O-])c1	.	.	.	.	.	.	/
COc1ccc([N+](=O)[O-])cc1NC(=O)CSc1nc(C)cc(C)n1	57.3	.	.	.	.	.	.
Cc1cc2oc(=O)cc(CN3CCOCC3)c2cc1C(C)C	/	.	/	.	.	.	/
COCCCn1c(C(=O)NCCN2CCOCC2)cc2c(=O)n3ccccc3nc21	/	.	/	.	.	.	/
CC(C)OCCCn1c(=N)c(C(N)=S)cc2c(=O)n3ccccc3nc21	65	45	65	.	.	.	.
COc1ccccc1N1C(=O)C=C(Sc2nc(C)cc(C)n2)C1=O	60	.	68	.	.	.	.
COc1c(O)c(O)c2oc(-c3ccccc3)cc(=O)c2c1OC	58	/	53	.	.	.	65
O=C(Nc1ccccc1C(F)(F)F)C1CC(=O)N(c2ccccc2F)C1 (stereo not given)	.	.	.	.	.	.	/
CCOc1ccc(S(=O)(=O)N2CCCC(C(=O)N3CCOCC3)C2)cc1 (stereo not given)	/	.	/	.	.	.	/
COC(=O)C1=C(C)N(Cc2ccc(C)cc2)C(=O)/C1=C\c1ccc(O)c(OC)c1	.	.	.	.	?	.	/
Fc1ccc(-c2ccnc(=S)[nH]2)cc1	52	.	.	.	.	.	.
CCOC(=O)c1c(/N=C/c2cc(C)ccc2O)sc2c1CCN(C)C2	50	.	60	.	.	56	.
Oc1ccc(O)c(Cc2nc3ccccc3[nH]2)c1	53	.	.	.	.	.	.
CCCn1c(NC(=O)c2ccco2)nc2ccccc21	.	/	.	.	.	.	/
COc1cc(C)c(NC(=O)C(=S)NCCc2ccccc2)cc1C	51	.	.	.	.	.	.
COCCCNC(=S)NCCCNc1nc2cc3c(cc2cc1C#N)OCO3	78	.	140	.	.	53	.
CCOC(=O)c1c(/N=C/N(C)C)sc(/C=N/Nc2ccccc2)c1-c1ccc(Cl)cc1	58	.	119	.	.	.	.
Cc1[nH]cnc1CSCc1ccc(Cl)cc1	.	.	.	.	.	.	/
COC(=O)c1ccc(C(=O)OC)c(NC(=O)Oc2ccccc2)c1	66	.	132	.	.	.	.
CC(C)C[C@H](NC(=O)c1nc[nH]c1C(=O)N[C@@H](CCCCNC(=O)OC(C)(C)C)C(=O)OC(C)(C)C)C(=O)OC(C)(C)C	.	.	.	.	.	.	/
CC(C)(C)OC(=O)NCCCC[C@H](NC(=O)c1[nH]cnc1C(=O)Nc1ccc(Cl)cc1)C(=O)OC(C)(C)C	.	/	.	.	?	.	/
c1ccc(C2CC(c3cccs3)=NN2c2ccccc2)cc1 (stereo not given)	51	.	84	.	/	.	.
OC1CCCN(Cc2cn(Cc3ccccc3)nc2-c2cc3ccccc3o2)C1 (stereo not given)	.	.	.	.	.	.	/
